According to ChEMBL document CHEMBL1122104, “Ring contraction of oleandrose on the macrolide antibiotic oleandomycin with [(Methoxycarbonyl)sulfamoyl]triethylammonium hydroxide inner salt” (1982):

Assays:
Neisseria sicca [1] = test: In vitro antibacterial activity against Neisseria sicca (66C000), and minimum inhibitory concentration was determined
Escherichia coli [2] = test: In vitro antibacterial activity against Escherichia coli (51A470), and minimum inhibitory concentration was determined; format: functional
Procedure, shortened: (§1)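 Broth dilution MIC determination, done per a previously described procedure. Each value is the mean of two determinations.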

Streptococcus pneumoniae = test: In vitro antibacterial activity against Streptococcus pneumoniae (02J012), and minimum inhibitory concentration was determined; format: functional
Procedure, shortened: as §1

Streptococcus pyogenes = test: In vitro antibacterial activity against Streptococcus pyogenes (02C203), and minimum inhibitory concentration was determined; format: functional
Procedure, shortened: as §1

Staphylococcus aureus [3] = test: In vitro antibacterial activity against Staphylococcus aureus (01A005), and minimum inhibitory concentration was determined; format: functional
Procedure, shortened: as §1

Enterococcus faecalis = test: In vitro antibacterial activity against Streptococcus faecalis (02A006), and minimum inhibitory concentration was determined; format: functional
Procedure, shortened: as §1

Bacillus subtilis = test: In vitro antibacterial activity against Bacillis subtilis (06A001), and minimum inhibitory concentration was determined; format: functional
Procedure, shortened: as §1

Staphylococcus aureus [4] = test: In vitro for antibacterial activity against Staphylococcus aureus (01A111), and minimum inhibitory concentration was determined; format: functional
Procedure, shortened: as §1

Staphylococcus aureus [5] = test: In vitro for antibacterial activity against Staphylococcus aureus (01A400), and minimum inhibitory concentration was determined; format: functional
Procedure, shortened: as §1

Pasteurella multocida = test: In vitro antibacterial activity against Pasteurella multocida (59A0001), and minimum inhibitory concentration was determined; format: functional
Procedure, shortened: as §1

Escherichia coli [6] = test: In vitro antibacterial activity against Escherichia coli (51A125), and minimum inhibitory concentration was determined; format: functional
Procedure, shortened: as §1

Staphylococcus aureus [7] = test: In vitro antibacterial activity against Staphylococcus aureus (01A052), and minimum inhibitory concentration was determined; format: functional
Procedure, shortened: as §1

Escherichia coli [8] = test: In vitro antibacterial activity against Escherichia coli (51A125), and minimum inhibitory concentration was determined
Neisseria sicca [9] = test: In vitro antibacterial activity against Neisseria sicca (66C000), and minimum inhibitory concentration was determined; format: functional
Procedure, shortened: as §1

## C=CC1O[C@@H](O[C@@H]2C(C)C(=O)O[C@H](C)[C@H](C)C(OC(C)=O)C(C)C(=O)[C@]3(CO3)C[C@H](C)[C@H](OC3OC(C)CC(N(C)C)[C@H]3O)[C@H]2C)C[C@@H]1OC (some centres undefined)
Neisseria sicca [1]
  MIC: 6.25
Escherichia coli [2]
  MIC: 50
Streptococcus pneumoniae
  MIC: <0.01
Streptococcus pyogenes
  MIC: 0.39
Staphylococcus aureus [3]
  MIC: 3.12
Enterococcus faecalis
  MIC: 12.5
Bacillus subtilis
  MIC: 1.56
Staphylococcus aureus [4]
  MIC: 0.78
Staphylococcus aureus [5]
  MIC: 25
Pasteurella multocida
  MIC: 50
Escherichia coli [6]
  MIC: >800
Staphylococcus aureus [7]
  MIC: 6.25

## COC1CC(O[C@@H]2C(C)C(=O)O[C@H](C)[C@H](C)C(OC(C)=O)C(C)C(=O)[C@]3(CO3)C[C@H](C)[C@H](OC3OC(C)CC(N(C)C)[C@H]3O)[C@H]2C)OC(C)[C@@H]1O (some centres undefined)
Escherichia coli [8]
  MIC: 400
Escherichia coli [2]
  MIC: 6.25
Streptococcus pneumoniae
  MIC: <0.01
Streptococcus pyogenes
  MIC: 0.1
Staphylococcus aureus [3]
  MIC: 0.39
Enterococcus faecalis
  MIC: 1.56
Bacillus subtilis
  MIC: 0.78
Staphylococcus aureus [4]
  MIC: 0.78
Staphylococcus aureus [5]
  MIC: 1.56
Pasteurella multocida
  MIC: 6.25
Neisseria sicca [9]
  MIC: 1.56
Staphylococcus aureus [7]
  MIC: 0.39
